Source: ChEMBL document CHEMBL4814013, “Scaffold repurposing of fendiline: Identification of potent KRAS plasma membrane localization inhibitors” (Eur J Med Chem, 2021)
Calls of active or inactive are those of the source. The calls are words filed in the database; no cut-off is given here.

Legend:
MEF [1] = assay: Antiproliferative activity against mouse MEF cells expressing KRAS G12V mutant assessed as reduction in cell growth incubated for 72 hrs by CyQuant proliferation assay; assay type: functional, cell-based
Method in brief: (§1)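 Cells seeded in 96-well plates; after 24 h fresh growth medium with 0.1% DMSO vehicle or drug added (highest dose 30 µM for cancer lines), grown 72 h at 37 °C, 5% CO2. Live cell number measured by CyQUANT fluorescence. IC50 from three independent experiments. MEFs were isogenic lines carrying oncogenic BRAF or KRAS.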

MEF [2] = assay: Cytotoxicity against mouse MEF cells expressing BRAF V600E mutant and wild type KRAS assessed as reduction in cell growth incubated for 72 hrs by CyQuant proliferation assay; assay type: functional, cell-based; method in brief: as §1
Mus musculus [3] = assay: In vivo inhibition of KRAS signaling in nu/nu mouse xenografted with human MIA PaCa-2 cells harboring KRAS mutation assessed as decrease in ERK phosphorylation in tumor at 1 to 5 mg/kg, ip administered once daily for 5 days with 2 days break by immunohistochemistry; assay type: functional, organism-based; settings: dose 1-5 mg/kg, time 5.0 day
Method in brief: (§2)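 Paraffin tumor sections of 4–5 µm were deparaffinized and given heat antigen retrieval in 10 mM sodium citrate. Endogenous peroxidase was quenched and sections blocked in 2.5% normal goat serum. Primary antibody (pERK or cleaved caspase 3) applied overnight at 4 °C, biotinylated secondary 1:250 for 45 min at rt, then ABC reagent 30 min and DAB development. Rabbit IgG served as control.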

[4] = target: T1, Sphingomyelin phosphodiesterase (Homo sapiens) (UniProt P17405); assay: Inhibition of human GFP-tagged ASM expressed in dog MDCK cells using sphingomyelin as substrate at 5 uM incubated for 48 hrs by Amplex Red dye based fluorescence analysis; assay type: cell-based
T1 sequence (whole entry): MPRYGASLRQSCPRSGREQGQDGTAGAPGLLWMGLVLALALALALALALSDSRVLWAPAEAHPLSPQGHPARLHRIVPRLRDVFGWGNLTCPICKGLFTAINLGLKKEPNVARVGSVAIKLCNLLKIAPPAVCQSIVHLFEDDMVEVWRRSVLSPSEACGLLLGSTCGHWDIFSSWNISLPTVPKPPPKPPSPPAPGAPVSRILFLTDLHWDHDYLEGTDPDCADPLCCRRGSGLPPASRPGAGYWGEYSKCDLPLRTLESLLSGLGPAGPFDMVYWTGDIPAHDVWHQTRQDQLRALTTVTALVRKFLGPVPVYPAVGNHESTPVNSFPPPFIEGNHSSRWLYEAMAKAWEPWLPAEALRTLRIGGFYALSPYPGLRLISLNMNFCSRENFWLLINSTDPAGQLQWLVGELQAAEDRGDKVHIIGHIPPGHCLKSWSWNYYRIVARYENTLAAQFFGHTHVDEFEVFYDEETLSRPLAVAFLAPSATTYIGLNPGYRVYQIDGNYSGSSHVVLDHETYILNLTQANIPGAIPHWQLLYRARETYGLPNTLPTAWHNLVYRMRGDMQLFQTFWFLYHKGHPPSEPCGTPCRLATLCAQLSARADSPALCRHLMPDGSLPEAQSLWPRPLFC
Method in brief: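 MDCK cells stably expressing human SMPD1-GFP treated 48 h at 5 µM. Whole-cell lysate, made without DTT, mixed with 50 mM sodium acetate pH 5.0 plus sphingomyelin and held 1 h at 37 °C. pH then raised to 7.4 with Amplex Red mix (100 µM Amplex Red, 2 U/mL HRP, 0.2 U/mL choline oxidase, 8 U/mL alkaline phosphatase, 100 mM Tris pH 8.0), 60 min at 37 °C. Fluorescence read at Ex 540/Em 590 nm. Controls: 0.1 U/mL SMase (positive), buffer alone (negative).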

[5] = Antiproliferative activity against human MPANC96 cells expressing KRAS mutant assessed as reduction in cell growth incubated for 72 hrs by CyQuant proliferation assay; assay type: functional, cell-based; settings: MPANC96, 72 h; method in brief: as §1
Mus musculus [6] = assay: In vivo inhibition of Ca2+ channel in nu/nu mouse xenografted with human MIA PaCa-2 cells harboring KRAS mutation assessed as blood vessel dialation in tumor at 1 to 5 mg/kg, ip administered once daily for 5 days with 2 days break by immunostaining; assay type: functional, organism-based; settings: dose 1-5 mg/kg, time 5.0 day
Mus musculus [7] = assay: In vivo inhibition of ASM in nu/nu mouse xenografted with human MIA PaCa-2 cells harboring KRAS mutation assessed as increase in SM accumulation in tumor at 12.5 mg/kg, ip administered once daily for 5 days with 2 days break by GFP-lysenin staining based confocal laser microscopy; assay type: functional, organism-based; settings: time 5.0 day
Method in brief: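 Sections of MiaPaCa-2 xenograft tumors from i.p.-treated nu/nu mice (12.5 mg/kg) stained with GFP-tagged lysenin to detect sphingomyelin.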

BXPC-3 = assay: Antiproliferative activity against human BXPC-3 cells expressing wild type KRAS assessed as reduction in cell growth incubated for 72 hrs by CyQuant proliferation assay; assay type: functional, cell-based; settings: BXPC-3, 72 h; method in brief: as §1
MIA PaCa-2 [8] = assay: Antiproliferative activity against human MIA PaCa-2 cells expressing KRAS mutant assessed as reduction in cell growth incubated for 72 hrs by CyQuant proliferation assay; assay type: functional, cell-based; settings: MIA PaCa-2, 72 h; method in brief: as §1
MEF [9] = assay: Antiproliferative activity against mouse MEF cells expressing KRAS G12D mutant assessed as reduction in cell growth incubated for 72 hrs by CyQuant proliferation assay; assay type: functional, cell-based; method in brief: as §1
MDCK [10] = assay: Reduction in expression of human GFP-tagged ASM transfected in dog MDCK cells at 5 uM incubated for 48 hrs by western blot analysis; assay type: functional, cell-based; settings: Canis lupus familiaris
Method in brief: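 SMPD1-GFP-expressing MDCK cells treated 48 h with 5 µM compound, washed in cold PBS and lysed in Tris pH 7.5 buffer with NaF, EGTA, DTT, vanadate, 1% NP40 and protease inhibitors. 20 µg of protein resolved by SDS-PAGE and immunoblotted. Signals detected by enhanced chemiluminescence and quantified by densitometry.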

NCI-H1975 = assay: Antiproliferative activity against human NCI-H1975 cells expressing wild type KRAS assessed as reduction in cell growth incubated for 72 hrs by CyQuant proliferation assay; assay type: functional, cell-based; settings: NCI-H1975, 72 h; method in brief: as §1
MDCK [11] = assay: Inhibition of ASM in dog MDCK cells co-expressing recombinant full length mGFP-tagged KRAS G12V mutant and mCherry-CAAX assessed as reduction in plasma membrane localization of KRAS mutant at 10 uM incubated for 48 hrs followed by incubation with recombinant ASM in continued presence of compound for 60 mins by confocal microscopic analysis; assay type: cell membranes; settings: Canis lupus familiaris, time 49.0 hrs
Method in brief: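 MDCK cells stably co-expressing mGFP-KRAS G12V and mCherry-CAAX seeded on glass coverslips and grown 48 h with or without compound. Medium then replaced with fresh medium containing 2 units/mL recombinant ASM, drug continued, for 60 min. Cells mounted in mowiol and imaged by confocal microscopy. Mislocalization scored by Manders coefficient.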

[12] = Antiproliferative activity against human MOH cells expressing KRAS mutant assessed as reduction in cell growth incubated for 72 hrs by CyQuant proliferation assay; assay type: functional, cell-based; method in brief: as §1
MIA PaCa-2 [13] = assay: Antitumor activity human MIA PaCa-2 cells harboring KRAS mutation xenografted in nu/nu mouse assessed as induction of apoptosis by measuring increase in cleaved caspase 3 level in tumor at 1 to 5 mg/kg, ip administered once daily for 5 days with 2 days break by immunohistochemistry; assay type: functional, organism-based; settings: dose 1-5 mg/kg, time 5.0 day; method in brief: as §2
HEC-1B cell line = assay: Antiproliferative activity against human HEC-1B cells expressing mutant KRAS assessed as reduction in cell growth incubated for 72 hrs by CyQuant proliferation assay; assay type: functional, cell-based; method in brief: as §1
HEC-1-A = assay: Antiproliferative activity against human HEC-1-A cells expressing mutant KRAS assessed as reduction in cell growth incubated for 72 hrs by CyQuant proliferation assay; assay type: functional, cell-based; method in brief: as §1
NCI-H1299 = assay: Antiproliferative activity against human NCI-H1299 cells expressing wild type KRAS assessed as reduction in cell growth incubated for 72 hrs by CyQuant proliferation assay; assay type: functional, cell-based; settings: NCI-H1299, 72 h; method in brief: as §1
Caco-2 = assay: Antiproliferative activity against human Caco-2 cells expressing wild type KRAS assessed as reduction in cell growth incubated for 72 hrs by CyQuant proliferation assay; assay type: functional, cell-based; settings: Caco-2, 72 h; method in brief: as §1
Ishikawa = assay: Antiproliferative activity against human Ishikawa cells expressing wild type KRAS assessed as reduction in cell growth incubated for 72 hrs by CyQuant proliferation assay; assay type: functional, cell-based; method in brief: as §1
NCI-H522 = assay: Antiproliferative activity against human NCI-H522 cells expressing wild type KRAS assessed as reduction in cell growth incubated for 72 hrs by CyQuant proliferation assay; assay type: functional, cell-based; settings: NCI-H522, 72 h; method in brief: as §1
Caenorhabditis elegans = assay: In vivo inhibition of KRAS signaling in Caenorhabditis elegans lin-1 L1 harboring let60 […] mutant assessed as reduction in multi-vulva phenotype measured after 4 to 5 days culturing in buffer containing Escherichia coli OP50 by DIC/Nomarski microscopic analysis; assay type: functional, organism-based; settings: dose 0.1-30 µM, time 4-5 day
Method in brief: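 let-60 (n1046) or lin-1 L1 larvae cultured in M9 buffer with E. coli OP50 plus DMSO vehicle or compound at 0.1, 0.3, 1, 3, 10 or 30 µM. After 4–5 days, adults were scored for multi-vulva by DIC/Nomarski microscopy.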

- inhibition [4]: Active
- IC50 (BXPC-3): 28.6 µM
- IC50 (MIA PaCa-2 [8]): 9.2 µM
- IC50 (NCI-H1975): > 30 µM
- inhibition (MDCK [11]): inactive
- IC50 (NCI-H1299): 24.3 µM
- IC50 (Caco-2): 14.5 µM
- IC50 (NCI-H522): 29.6 µM
SMILES: CC(NCCC(c1ccccc1)c1ccccc1)c1ccccc1 (configuration not stated) [FENDILINE]
- IC50 (MEF [1]): 8.1 µM
- IC50 (MEF [2]): 17.8 µM
- inhibition (Mus musculus [3]): inactive
- IC50 [5]: 10.8 µM
- inhibition (Mus musculus [6]): Active
- inhibition (Mus musculus [7]): Active
- IC50 (MEF [9]): 13.1 µM
- inhibition (MDCK [10]): inactive
- IC50 [12]: 11.1 µM
- Activity (MIA PaCa-2 [13]): inactive
- IC50 (HEC-1B cell line): 9.8 µM
- IC50 (HEC-1-A): 9.48 µM
- IC50 (Ishikawa): > 30 µM
- inhibition (Caenorhabditis elegans): Dose-Dependent Effect
